Tests used:
[1] = biological target: T1, Nuclear receptor ROR-gamma (Homo sapiens, UniProt P51449); assay: Inhibition of human RORgamma1 expressed in HEK293 cells after 24 hrs by luciferase reporter gene assay; assay type: cell-based
T1 sequence (P51449 whole entry): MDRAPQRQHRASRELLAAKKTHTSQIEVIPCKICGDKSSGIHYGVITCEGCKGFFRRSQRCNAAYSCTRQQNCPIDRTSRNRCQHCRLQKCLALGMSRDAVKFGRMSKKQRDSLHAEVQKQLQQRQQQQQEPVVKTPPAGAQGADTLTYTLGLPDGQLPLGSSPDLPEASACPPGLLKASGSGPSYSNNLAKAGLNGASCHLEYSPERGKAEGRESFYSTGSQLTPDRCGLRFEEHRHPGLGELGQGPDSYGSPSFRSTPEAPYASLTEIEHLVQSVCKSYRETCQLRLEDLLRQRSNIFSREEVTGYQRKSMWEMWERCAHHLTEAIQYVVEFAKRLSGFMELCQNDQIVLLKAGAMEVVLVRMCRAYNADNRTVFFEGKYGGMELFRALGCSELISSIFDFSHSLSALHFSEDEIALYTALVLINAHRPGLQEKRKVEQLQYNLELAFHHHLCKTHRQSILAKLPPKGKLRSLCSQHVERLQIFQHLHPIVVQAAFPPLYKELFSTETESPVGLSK

[2] = Octanol/water partition co-efficient, log P of the compound by HPLC method; assay type: physicochemical
[3] = biological target: T2, Nuclear receptor subfamily 1 group I member 2 (Homo sapiens, UniProt O75469); assay: Agonist activity at VP16-fused human PXR expressed in HEK293 cells after 24 hrs by luciferase reporter gene assay; assay type: cell-based
T2 sequence (O75469 whole entry): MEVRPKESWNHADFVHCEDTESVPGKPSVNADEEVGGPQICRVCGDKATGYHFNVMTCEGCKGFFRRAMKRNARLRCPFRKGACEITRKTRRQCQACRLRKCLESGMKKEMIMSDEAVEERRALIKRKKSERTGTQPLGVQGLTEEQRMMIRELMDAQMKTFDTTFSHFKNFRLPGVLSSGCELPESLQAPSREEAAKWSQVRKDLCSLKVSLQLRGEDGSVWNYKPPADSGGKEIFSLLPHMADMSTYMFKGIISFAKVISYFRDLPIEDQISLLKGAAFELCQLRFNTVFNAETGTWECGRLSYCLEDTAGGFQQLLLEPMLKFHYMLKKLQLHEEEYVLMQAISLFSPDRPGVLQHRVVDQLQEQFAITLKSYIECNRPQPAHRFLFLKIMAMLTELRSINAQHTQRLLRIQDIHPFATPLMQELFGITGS
Method in brief: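 HEK293 cells grown in DMEM with 5% FBS and penicillin/streptomycin at 37 °C, 5% CO₂. Seeded at 20% confluence 24 h before calcium-phosphate co-transfection with 150 ng receptor expression plasmid (PXR as a VP16 fusion), 500 ng luciferase reporter and 10 ng β-gal vector. Luciferase was normalized to β-galactosidase, in triplicate transfections.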

[4] = biological target: T3, Nuclear receptor ROR-alpha (Homo sapiens, UniProt P35398); assay: Inhibition of human RORalpha1 expressed in HEK293 cells after 24 hrs by luciferase reporter gene assay; assay type: cell-based
T3 sequence (P35398 whole entry): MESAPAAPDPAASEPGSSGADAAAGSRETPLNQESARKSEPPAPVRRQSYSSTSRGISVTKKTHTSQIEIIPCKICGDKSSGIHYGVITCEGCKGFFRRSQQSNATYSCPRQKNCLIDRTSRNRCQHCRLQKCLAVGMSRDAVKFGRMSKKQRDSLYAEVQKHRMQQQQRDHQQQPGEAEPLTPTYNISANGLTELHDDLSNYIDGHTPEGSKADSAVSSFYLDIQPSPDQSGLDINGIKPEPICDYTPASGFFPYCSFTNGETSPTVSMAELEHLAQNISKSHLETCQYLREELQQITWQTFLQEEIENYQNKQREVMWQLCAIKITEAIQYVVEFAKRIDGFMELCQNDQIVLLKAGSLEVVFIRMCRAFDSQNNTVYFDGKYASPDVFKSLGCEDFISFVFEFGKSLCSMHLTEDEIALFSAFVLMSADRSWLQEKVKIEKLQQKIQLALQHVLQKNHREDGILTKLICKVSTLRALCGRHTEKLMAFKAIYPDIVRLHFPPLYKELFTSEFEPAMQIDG

[5] = biological target: T4, Nuclear receptor ROR-alpha (Homo sapiens) (UniProt P35398); assay: Agonist activity at human RORalpha1 expressed in HEK293 cells after 24 hrs by luciferase reporter gene assay; assay type: cell-based
T4 sequence (whole entry): T3 sequence (P35398 whole entry)

[6] = biological target: T5, Nuclear receptor ROR-gamma (Homo sapiens) (UniProt P51449); assay: Agonist activity at human RORgamma1 expressed in HEK293 cells after 24 hrs by luciferase reporter gene assay; assay type: cell-based
T5 sequence (whole entry): T1 sequence (P51449 whole entry)

| IC50 ([1]; read-out: IC50) [µM] | logP [2] | EC50 ([3]; read-out: EC50) [µM] | IC50 ([4]; read-out: IC50) [µM] | IC50 ([1]; hek293) | IC50 ([4]; hek293) | EC50 ([3]; hek293) | Activity [5] [%] | Activity [6] [%] | SMILES |
| --- | --- | --- | --- | --- | --- | --- | --- | --- | --- |
| > 30 | 4.05 | 6.5 | > 30 |  |  |  |  |  | CCCCN(c1ccc([Si](C)(C)O)cc1)S(=O)(=O)c1ccccc1 |
|  | 2.79 | 1.4 |  | Not Active | Not Active |  |  |  | COC(=O)CN(c1ccc([Si](C)(C)O)cc1)S(=O)(=O)c1ccccc1 |
| > 30 |  |  |  |  | Not Active | Not Active |  |  | CC(C)(O)c1ccc(N(CC(F)(F)F)S(=O)(=O)c2ccccc2)cc1 |
| 11 |  | 0.63 | > 30 |  |  |  |  |  | C[Si](C)(O)c1ccc(N(CC(F)(F)F)S(=O)(=O)c2ccccc2)cc1 |
| > 30 | 3.92 | 3.2 | > 30 |  |  |  |  |  | C[Si](C)(O)c1ccc(N(Cc2ccccc2)S(=O)(=O)c2ccccc2)cc1 |
| > 30 | 2.35 |  |  |  | Not Active | Not Active |  |  | COC(=O)CN(c1ccc(C(C)(C)O)cc1)S(=O)(=O)c1ccccc1 |
|  | 2.9 | 3.4 |  |  |  |  | 53 | 54 | CN(c1ccc([Si](C)(C)O)cc1)S(=O)(=O)c1ccccc1 |
|  | 2.81 | 4.2 |  | Not Active | Not Active |  |  |  | COCCN(c1ccc([Si](C)(C)O)cc1)S(=O)(=O)c1ccccc1 |
| > 30 | 3.2 | 1.9 | > 30 |  |  |  |  |  | CCN(c1ccc([Si](C)(C)O)cc1)S(=O)(=O)c1ccccc1 |
|  | 2.22 | 2.4 |  | Not Active | Not Active |  |  |  | C[Si](C)(O)c1ccc(NS(=O)(=O)c2ccccc2)cc1 |
| > 30 | 4.32 | 14 | > 30 |  |  |  |  |  | C[Si](C)(O)c1ccc(N(CCc2ccccc2)S(=O)(=O)c2ccccc2)cc1 |

| SMILES | IC50 ([1]; read-out: IC50) [µM] | logP [2] | EC50 ([3]; read-out: EC50) [µM] | IC50 ([4]; read-out: IC50) [µM] | IC50 ([1]; hek293) | IC50 ([4]; hek293) | EC50 ([3]; hek293) | Activity [5] [%] | Activity [6] [%] |
| --- | --- | --- | --- | --- | --- | --- | --- | --- | --- |
| O=C(O)c1ccc(N(CC(F)(F)F)S(=O)(=O)c2ccccc2)cc1 |  |  |  |  | Not Active | Not Active | Not Active |  |  |

From ChEMBL document CHEMBL4229499, “Development of novel silanol-based human pregnane X receptor (PXR) agonists with improved receptor selectivity” (Bioorg Med Chem, 2018)
